Measured values as given in ChEMBL document CHEMBL3351343, “Synthesis and biological evaluation of novel sigma-1 receptor antagonists based on pyrimidine scaffold as agents for treating neuropathic pain” (J Med Chem, 2014).

Assays:
[1] = biological target: Sigma non-opioid intracellular receptor 1 (Cavia porcellus, UniProt Q60492); experiment: Displacement of [3H]-(+)-pentazocine from sigma-1 receptor in Dunkin Hartley guinea pig brain membranes after 180 mins by liquid scintillation counting analysis; parameters: species or system Membrane
Sigma non-opioid intracellular receptor 1, sequence (Q60492 whole entry): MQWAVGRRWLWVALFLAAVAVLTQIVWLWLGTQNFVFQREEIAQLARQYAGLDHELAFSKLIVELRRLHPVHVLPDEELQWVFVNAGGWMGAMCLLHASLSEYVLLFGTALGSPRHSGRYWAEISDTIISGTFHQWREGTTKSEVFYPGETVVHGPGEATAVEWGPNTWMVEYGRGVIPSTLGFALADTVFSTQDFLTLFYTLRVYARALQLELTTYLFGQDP

[2] = Displacement of [3H]-DTG from sigma-2 receptor in Dunkin Hartley guinea pig brain membrane after 120 mins by liquid scintillation counting analysis in presence of (+)-SKF10047; parameters: species or system Cavia porcellus
Cavia porcellus = organism: Cavia porcellus; experiment: Selectivity ratio of Ki for Dunkin Hartley guinea pig brain sigma-2 receptor to Ki for Dunkin Hartley guinea pig brain sigma-1 receptor
[3] = Acute toxicity in po dosed Kun Ming mouse after 24 hrs; assay type: organism-based; conditions: in vivo
Mus musculus [4] = experiment: Antinociceptive activity in Kun Ming mouse pain model assessed as reduction in licking and biting time during phase-1 at 80 mg/kg, ip administered 15 mins prior to formalin challenge relative to vehicle-treated control; assay type: functional; conditions: route intraperitoneal
In short: (§1)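 Kun Ming mice (20 ± 2.0 g), 10–12 per group, given vehicle (30% PEG 400) or drug ip at 10 mL/kg 15 min before intraplantar formalin. Time spent licking or biting the injected paw scored at 0–5 min (phase I) and 15–45 min (phase II). Effect (%) = (LTV − LTD)/LTV × 100.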

Mus musculus [5] = experiment: Antinociceptive activity in Kun Ming mouse pain model assessed as reduction in licking and biting time during phase-2 at 80 mg/kg, ip administered 15 mins prior to formalin challenge relative to vehicle-treated control; assay type: functional; conditions: route intraperitoneal; in short: as §1

Row | SMILES | Ki [1] [nM] | Ki [2] [nM] | Ratio Ki (Cavia porcellus) | LD50 at 24 h [3] [mg/kg] | Time (Mus musculus [4]) [s] | Time (Mus musculus [5]) [s]
1 | CCCc1cc(OCCCN2CCCCC2)nc(-c2ccccc2)n1 | 34.9 | 1460 | 41.7 | – | – | –
2 | CC(C)c1cc(OCCCN2CCCCC2)nc(-c2ccccc2)n1 | 188 | 1840 | 9.7 | – | – | –
3 | CCc1cc(OCCCN2CCCC2)nc(-c2ccccc2)n1 | 22.4 | 1430 | 63.8 | – | – | –
4 | c1ccc(-c2nc(OCCCN3CCCCC3)cc(C3CC3)n2)cc1 | 253 | > 2000 | – | – | – | –
5 | c1ccc(-c2nc(OCCCN3CCCC3)cc(C3CC3)n2)cc1 | 278 | > 2000 | – | – | – | –
6 | Cc1cc(OCC(O)CN2CCOCC2)nc(-c2ccccc2)n1 (centres undefined) | 486 | 1640 | 3.4 | – | – | –
7 | Cc1cc(OCCN2CCOCC2)nc(-c2ccccc2)n1 | > 2000 | > 2000 | – | – | – | –
8 | Cc1cc(OCCOCCN2CCOCC2)nc(-c2ccccc2)n1 | 422 | 1920 | 4.6 | – | – | –
9 | Cc1nc(-c2ccc(C(F)(F)F)cc2)nc(OCCCN2CCCCC2)c1Cl | 4.42 | 1780 | – | 377 | – | –
10 | c1ccc(-c2cc(OCCCN3CCCC3)nc(-c3ccccc3)n2)cc1 | 735 | > 2000 | – | – | – | –
11 | Cc1nc(-c2ccc3ccccc3c2)nc(OCCCN2CCCCC2)c1Cl | 102 | > 2000 | – | – | – | –
12 | Cc1cc(OCCCN2CCC(C)CC2)nc(-c2ccccc2)n1 | 16.7 | 1420 | 84.7 | – | – | –
13 | Cc1ccc(-c2nc(C)c(Cl)c(OCCCN3CCCCC3)n2)cc1 | 1.96 | 1550 | – | 1680 | – | –
14 | FC(F)(F)c1cc(OCCCN2CCCCC2)nc(-c2ccccc2)n1 | 27.6 | 1330 | 48 | – | – | –
15 | Cc1cc(OCCCCCCN2CCOCC2)nc(-c2ccccc2)n1 | > 2000 | > 2000 | – | – | – | –
16 | FC(F)(F)c1cc(OCCCN2CCCC2)nc(-c2ccccc2)n1 | 27.6 | 1330 | 48 | – | – | –
17 | Cc1nc(-c2ccccc2)nc(OCCCN2CCCC2)c1Cl | 4.02 | 1680 | – | > 2000 | – | –
18 | Cc1cc(OCCCCCN2CCOCC2)nc(-c2ccccc2)n1 | 389 | > 2000 | – | – | – | –
19 | Cc1cc(OCCCN2CCN(c3ccccc3)CC2)nc(-c2ccccc2)n1 | > 2000 | > 2000 | – | – | – | –

Row | SMILES | Ki [1] [nM] | Ki [2] [nM] | Ratio Ki (Cavia porcellus) | LD50 at 24 h [3] [mg/kg] | Time (Mus musculus [4]) [s] | Time (Mus musculus [5]) [s]
20 | Cc1cc(OCCN2CCOCC2)nn1-c1ccc2ccccc2c1 | – | – | – | – | 10.65 | 33.16
21 | Cc1nc(-c2ccc(Cl)c(Cl)c2)nc(OCCCN2CCCCC2)c1Cl | 89.8 | > 2000 | – | – | – | –
22 | Cc1cc(OCCCN2CCC(O)CC2)nc(-c2ccccc2)n1 | 462 | 1760 | 3.8 | – | – | –
23 | Cc1nc(-c2ccccc2)nc(OCCCN2CCCCC2)c1F | 3.75 | 1360 | 363 | – | – | –
24 | Cc1cc(OCCCN2CCN(C)CC2)nc(-c2ccccc2)n1 | 22.7 | 1320 | 58.3 | – | – | –
25 | Cc1cc(OC/C=C/CN2CCOCC2)nc(-c2ccccc2)n1 | 116 | 1450 | 12.5 | – | – | –
26 | Cc1cc(OCCCN2CC(C)CC(C)C2)nc(-c2ccccc2)n1 (centres undefined) | 30.2 | 1660 | 55 | – | – | –
27 | Cc1nc(-c2ccc(F)cc2)nc(OCCCN2CCCCC2)c1Cl | 1.14 | 1330 | – | 884 | – | –
28 | Cc1cc(OCCCN2C(C)(C)CCCC2(C)C)nc(-c2ccccc2)n1 | 377 | > 2000 | – | – | – | –
29 | CCCc1cc(OCCCN2CCCC2)nc(-c2ccccc2)n1 | 38.9 | 1400 | 35.8 | – | – | –
30 | Cc1cc(OCCCN2CCCN(C)CC2)nc(-c2ccccc2)n1 | 18.7 | 1300 | 69.2 | – | – | –
31 | Cc1cc(OCCCN(C)C)nc(-c2ccccc2)n1 | 82.3 | > 2000 | – | – | – | –
32 | Cc1cc(OCCCN2CCN(C(=O)OC(C)(C)C)CC2)nc(-c2ccccc2)n1 | > 2000 | > 2000 | – | – | – | –
33 | Cc1cc(OCCCN2CCC(=O)CC2)nc(-c2ccccc2)n1 | 319 | 1490 | 4.7 | – | – | –
34 | Cc1nc(C2CC2)nc(OCCCN2CCCCC2)c1Cl | 39.5 | 1330 | 33.6 | – | – | –
35 | CCN(CC)CCCOc1cc(C)nc(-c2ccccc2)n1 | 47.1 | 1320 | 28 | – | – | –
36 | Cc1nc(-c2ccccc2)nc(OCCCN2CCCCC2)c1Cl | 2.33 | 1650 | – | 440 | – | –
37 | c1ccc(-c2cc(OCCCN3CCCCC3)nc(-c3ccccc3)n2)cc1 | 966 | > 2000 | – | – | – | –

The next lines start with results.

Row | Ki [1] [nM] | Ki [2] [nM] | Ratio Ki (Cavia porcellus) | SMILES | LD50 at 24 h [3] [mg/kg] | Time (Mus musculus [4]) [s] | Time (Mus musculus [5]) [s]
38 | 3.51 | 1190 | 340 | Cc1nc(-c2ccccc2)nc(OCCCN2CCCC2)c1F | – | – | –
39 | – | 1290 | 332 | COc1ccc(-c2nc(C)c(Cl)c(OCCCN3CCCCC3)n2)cc1 | – | – | –
40 | 11.4 | 1280 | 112 | Cc1nc(-c2ccccc2)nc(OCCCN2CCCC2)c1C | – | – | –
41 | 0.97 | 943 | – | Cc1nc(-c2ccc(F)c(F)c2)nc(OCCCN2CCCCC2)c1Cl | – | – | –
42 | 187 | 1100 | 5.9 | Cc1ncnc(OCCCN2CCCCC2)c1Cl | – | – | –
43 | 30.6 | 1180 | 38.5 | CCN1CCN(CCCOc2cc(C)nc(-c3ccccc3)n2)CC1 | – | – | –
44 | 11.8 | 1050 | 89.1 | Cc1cc(OCCCN2CCCCC2)nc(-c2ccccc2)n1 | – | – | –
45 | 19.3 | 892 | 46.2 | COc1cc(OCCCN2CCCC2)nc(-c2ccccc2)n1 | – | – | –
46 | 38.8 | 1070 | 27.5 | CCCN(CCC)CCCOc1cc(C)nc(-c2ccccc2)n1 | – | – | –
47 | 95.2 | 1070 | 11.2 | Cc1cc(OCCCCN2CCOCC2)nc(-c2ccccc2)n1 | – | – | –
48 | 151 | 1210 | 8 | Cc1cc(OCCCN2CCNCC2)nc(-c2ccccc2)n1 | – | – | –
49 | 20.5 | 1140 | 55.6 | CCc1cc(OCCCN2CCCCC2)nc(-c2ccccc2)n1 | – | – | –
50 | 36.3 | 949 | 26.1 | Cc1cc(OCCCN2CCOCC2)nc(-c2ccccc2)n1 | – | – | –
51 | 9.51 | 1220 | 128 | Cc1nc(-c2ccccc2)nc(OCCCN2CCCCC2)c1C | – | – | –
52 | 218 | 1090 | 5 | CC(C)c1cc(OCCCN2CCCC2)nc(-c2ccccc2)n1 | – | – | –
53 | 58.8 | 1080 | 18.4 | Cc1nc(C)c(Cl)c(OCCCN2CCCCC2)n1 | – | – | –
54 | 13.6 | 1250 | 92.1 | Cc1cc(OCCCN2CCCC2)nc(-c2ccccc2)n1 | – | – | –
55 | 19.3 | 892 | 46.2 | COc1cc(OCCCN2CCCCC2)nc(-c2ccccc2)n1 | – | – | –
